The values below come from publication PMC3668529 (FEBS Open Bio, 2013).

As usually defined, the IC50 is the concentration needed to halve the response being measured. Read a low IC50 as higher potency. What is called Ki is a measure of affinity in units of concentration, obtained from inhibition or displacement.

Like-named read-outs stand apart in the source and are kept apart here.

For series [1], the target named is T1, rCPT-2 (Rattus norvegicus, UniProt P18886).
T1 sequence (P18886 26-658): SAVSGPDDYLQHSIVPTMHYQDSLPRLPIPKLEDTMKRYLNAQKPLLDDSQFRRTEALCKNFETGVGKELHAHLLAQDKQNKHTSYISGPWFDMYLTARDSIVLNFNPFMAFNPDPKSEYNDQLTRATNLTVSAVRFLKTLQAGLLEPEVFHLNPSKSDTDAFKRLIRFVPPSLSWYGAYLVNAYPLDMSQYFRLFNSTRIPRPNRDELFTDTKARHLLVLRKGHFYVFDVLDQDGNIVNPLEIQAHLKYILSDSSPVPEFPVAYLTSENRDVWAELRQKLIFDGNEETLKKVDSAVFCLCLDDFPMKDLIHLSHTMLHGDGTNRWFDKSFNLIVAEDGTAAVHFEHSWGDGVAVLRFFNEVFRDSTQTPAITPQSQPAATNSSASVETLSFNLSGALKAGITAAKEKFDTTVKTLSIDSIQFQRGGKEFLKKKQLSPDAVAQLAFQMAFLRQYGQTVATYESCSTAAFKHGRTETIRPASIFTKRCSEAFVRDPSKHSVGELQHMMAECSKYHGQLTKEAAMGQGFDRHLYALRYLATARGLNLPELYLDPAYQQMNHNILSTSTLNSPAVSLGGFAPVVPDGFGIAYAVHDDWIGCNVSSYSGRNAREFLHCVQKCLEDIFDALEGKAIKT
The experiment in a line: rCPT-2 activity assay, spectrophotometric with DTNB. It is filed as biochemical. The following applies: diluted lysate, 30 °C, reverse reaction, no additional β-OG. The gist of the method: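 The reverse reaction was run at 30 °C with crude Pichia pastoris lysate (30 nM enzyme) in 25 mM Tris–HCl pH 7.4, 120 mM KCl and 1 mM EDTA, without added β-OG. Substrates were 500 μM carnitine and 80 μM palmitoyl-CoA. Released CoA-SH was detected with DTNB by absorbance at 410 nm (ε 13,600 M−1 cm−1). Inhibitors were titrated from 10 mM DMSO stocks.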

The target of series [2] is T1, rCPT-2. As to the kind of experiment: Isothermal titration calorimetry. Type of series: binding. The gist of the method:
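Inhibitor (100–300 μM, from 10 mM DMSO stock, in identical buffer) was injected in 10 μL steps. ΔH0, K and n came from a 1:1 fit, with ΔG0 and ΔS0 calculated. ΔCp0 came from runs at several temperatures. Proton transfer was tested with HEPES, Bicine or Tris buffers at pH 8 and 10 °C, fitting ΔHobs against buffer ionization enthalpy by linear regression.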
(In general: ITC needs no label: the signal is the heat of the interaction.)

The nature of series [3]: ITC demicellization of β-OG with and without co-dissolved inhibitor. To be noted: for CMC / TΔSmic0 / ΔGmic0 / ΔHmic0: absence of rCPT-2. It is filed as physicochemical. Put shortly: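 Syringe held 300 mM β-OG with 1% or 7.5% (v/v) DMSO, with or without 0.75 mM inhibitor, in 25 mM Tris/HCl pH 8, 150 mM NaCl, 2 mM TCEP, degassed 10 min. Injected stepwise into buffer. Initial constant heats gave ΔHdemic0 (ΔHmic0 of opposite sign). Curves simulated with a cooperative association model. CMC taken as midpoint, ΔGmic0 = RT lnCMC, ΔCp0 from linear fits of ΔHmic0 versus temperature.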

Series [4] deals with T1, rCPT-2. As to the kind of experiment: Differential scanning calorimetry. Type of series: binding. Put shortly:
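Thermal unfolding was run by DSC at a scan rate of 30 °C/h. The reference cell held buffer, with a buffer–buffer blank as baseline. Transition midpoints were read from the curves.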
A general note: Differential scanning calorimetry records heat flow against a reference as temperature is scanned.

Series [5] has as its target T1, rCPT-2. As to the kind of experiment: Binding site by X-ray crystallography and manual docking. To be noted: crystal structures and docking models. Put shortly: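 Crystals were cryo-protected or oil-exchanged, flash frozen, and data collected at 100 K. Ligands were placed by manual modelling into the structure, then energy-minimised with protein atoms constrained.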

Series [6] addresses T1, rCPT-2. The following applies: octanoyl-CoA as substrate, competitive; cited from earlier work.
The conditions of series [7]: cited from earlier work.

As to `CCCCCCCCCCCCCCNC(=O)N[C@H](CC(=O)[O-])C[N+](C)(C)C` [Inhibitor 4, reference compound], at rCPT-2 [1], the half-inhibitory concentration (IC50) is 0.38 µM. For the same compound, the Kd at rCPT-2 [2] (ITC, 10 °C, 25 mM Tris/HCl pH 8, 1% β-OG, 1% DMSO) stood at 10.5 ± 3.3 µM. For the same compound, on rCPT-2 [2] (ITC, 10 °C, Tris/HCl pH 8), the “TΔS^0” value was -3.3 ± 0.5 kcal/mol, the “ΔG^0” value is -6.5 ± 0.3 kcal/mol and the “ΔH^0” value was -9.8 ± 0.7 kcal/mol. Moreover, at rCPT-2 [2] (ITC, 37 °C, Tris/HCl pH 8), the Kd is 20 µM, the “TΔS^0” value was -3.7 kcal/mol, the “ΔG^0” value is -5.9 kcal/mol and the “ΔH^0” value is -9.5 kcal/mol. Also, the “sign of the reaction enthalpy” value at rCPT-2 [2] (Tris/HCl pH 8) was “exothermic”. Further, the “molar heat capacity change ΔCp0 of binding” value at rCPT-2 [2] (Tris/HCl pH 8, temperature dependence of ΔH^0) is listed as 11 cal/mol K. At rCPT-2 [2] (read-out: dissociation constants determined by ITC), the Kd was 20 µM. Moreover, in series [3] (7.5% (v/v) DMSO, compared to β-OG alone), the “effect on the CMC of β-OG” value was “slightly increase”. For the same compound, in series [3] (14 °C), the CMC amounted to 35.1 mM, the TΔSmic0 was 3.26 kcal/mol and the ΔGmic0 was -1.90 kcal/mol. In series [3] (25 °C), this compound came in with a CMC of 31.3 mM, a TΔSmic0 of 2.92 kcal/mol, a ΔGmic0 of -2.04 kcal/mol and a ΔHmic0 of 0.88 kcal/mol. Also, in series [3] (30 °C), the CMC is 31.0 mM, the TΔSmic0 was found to be 2.66 kcal/mol, the ΔGmic0 was -2.08 kcal/mol and the ΔHmic0 is 0.57 kcal/mol. Besides, in series [3] (45 °C), the CMC is 31.0 mM, the TΔSmic0 is given as 1.74 kcal/mol, the ΔGmic0 was -2.19 kcal/mol and the ΔHmic0 is -0.45 kcal/mol. For the same compound, at rCPT-2 [4] (14 μM rCPT-2, 100 μM inhibitor), the “midpoint of the thermal unfolding transition of rCPT-2” value came to 49.8 °C. In addition, the “total unfolding enthalpy of rCPT-2” value on rCPT-2 [4] (interval 30–55 °C, protein in excess of inhibitor) amounted to 1270 kcal/mol. In addition, on rCPT-2 [4] (with versus without inhibitor), the “stability increase of rCPT-2” value was around 3 °C. At rCPT-2 [5], the “rCPT-2 (binding site)” value is on record as “Acylcarnitine site”.

In series [3] (14 °C), `CCCCCCCCO[C@@H]1O[C@H](CO)[C@@H](O)[C@H](O)[C@H]1O` [β-OG, β-octyl glucoside] displayed a CMC of 32.8 mM, a TΔSmic0 of 3.27 kcal/mol, a ΔGmic0 of -1.94 kcal/mol and a ΔHmic0 of 1.33 kcal/mol. Further, in series [3] (30 °C), the CMC was 27.8 mM, the TΔSmic0 worked out at 2.75 kcal/mol, the ΔGmic0 is -2.15 kcal/mol and the ΔHmic0 is 0.60 kcal/mol. In series [3] (37 °C), the CMC turned out to be 28.6 mM, the TΔSmic0 is on record as 2.34 kcal/mol, the ΔGmic0 was -2.18 kcal/mol and the ΔHmic0 amounted to 0.16 kcal/mol. In addition, the ΔHmic0 in series [3] (45 °C) was -0.54 kcal/mol. Further, the “molar heat capacity change of micelle formation ΔCp0” value in series [3] (slopes of ΔHmic0 versus temperature, with and without inhibitors) was −60 to −90 cal/mol K. For the same compound, on rCPT-2 [6], the Ki was 15000 µM.

Take cinnamycin: in series [7], the “binding constants of the PE–cinnamycin complex, times smaller in the β-OG environment” value is given as 10–100 times and the “free energy of binding ΔG^0, less negative in β-OG micelles than in the aqueous phase” value was 1 to 2.5 kcal/mol.
